This is an account of results in paper PMC9476207 (ACS Omega, 2022).

One test concerns SNB-75. Description: NCI-60 single-dose antiproliferative screen. The format is cell-based. Conditions: Homo sapiens, SNB-75, 48 h, read-out: growth percent. Put shortly:
(§1)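 Cells grown in RPMI 1640 with 5% FBS and 2 mM L-glutamine, plated and held 24 h at 37 °C; time-zero plates TCA-fixed. DMSO stocks were diluted in gentamicin-containing medium to a final 10^-5 M, with a DMSO-only control. Exposure 48 h, 5% CO2. Adherent cells TCA-fixed 1 h at 4 °C, stained with 0.4% SRB, solubilised in 10 mM Trizma base, read at 515 nm. Growth percent derived from ODtzero, ODtest and ODctrl.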

Another test relates to A498. As to the kind of experiment: NCI-60 single-dose antiproliferative screen. The format is cell-based. Conditions: Homo sapiens, A498, 48 h, read-out: growth percent. Put shortly:
(§2)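 NCI-60 protocol. Lines were grown in RPMI 1640 with 5% FBS and 2 mM L-glutamine, plated and incubated 24 h at 37 °C; time-zero plates were TCA-fixed. The test compound was dissolved in DMSO, diluted in medium with 50 μg/mL gentamicin and given once at a final 10^-5 M (DMSO control) for 48 h. Cells were fixed with cold TCA (1 h, 4 °C) and stained with 0.4% SRB in 1% acetic acid for 10 min. Dye was dissolved in 10 mM Trizma base and read at 515 nm. Growth percent was calculated from time-zero, test and control ODs.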

Another test has as its system SF-539. Description: NCI-60 single-dose antiproliferative screen. Conditions: Homo sapiens, SF-539, 48 h, read-out: growth percent. The format is cell-based. Put shortly:
as §1

A further test concerns MDA-MB-231 ATCC. As to the kind of experiment: NCI-60 single-dose antiproliferative screen. To be noted: Homo sapiens, MDA-MB-231, 48 h, read-out: growth percent. The format is cell-based. The gist of the method: as §2
Another test concerns NCI-H23. Description: NCI-60 single-dose antiproliferative screen. To be noted: Homo sapiens, NCI-H23, 48 h, read-out: growth percent. In kind it is cell-based. Put shortly:
as §2

In the next test the test system is ACHN. As to the kind of experiment: NCI-60 single-dose antiproliferative screen. In kind it is cell-based. Conditions: Homo sapiens, 48 h, read-out: growth percent. The gist of the method:
as §2

In another test the test system is HCC-2998. Description: NCI-60 single-dose antiproliferative screen. The format is cell-based. To be noted: Homo sapiens, HCC 2998, 48 h, read-out: growth percent. The gist of the method:
as §2

The test system of another test is HL-60(TB). As to the kind of experiment: NCI-60 single-dose antiproliferative screen. Conditions: Homo sapiens, HL-60, 48 h, read-out: growth percent. In kind it is cell-based.
The test system of a further test is UACC-62. As to the kind of experiment: NCI-60 single-dose antiproliferative screen. In kind it is cell-based. Conditions: Homo sapiens, UACC-62, 48 h, read-out: growth percent. Put shortly:
as §1

The next test concerns UACC-257. As to the kind of experiment: NCI-60 single-dose antiproliferative screen. The format is cell-based. To be noted: Homo sapiens, UACC-257, 48 h, read-out: growth percent. The gist of the method: as §1
In another test the test system is HT29. As to the kind of experiment: NCI-60 single-dose antiproliferative screen. The format is cell-based. To be noted: Homo sapiens, HT-29, 48 h, read-out: growth percent. The gist of the method:
as §2

Another test relates to KM12. Description: NCI-60 single-dose antiproliferative screen. Conditions: Homo sapiens, KM12, 48 h, read-out: growth percent. In kind it is cell-based. Put shortly:
as §2

A further test has as its system A549/ATCC. Description: NCI-60 single-dose antiproliferative screen. The format is cell-based. To be noted: Homo sapiens, A549, 48 h, read-out: growth percent. The gist of the method: as §2
The test system of another test is BT-549. Description: NCI-60 single-dose antiproliferative screen. In kind it is cell-based. Conditions: Homo sapiens, BT-549, 48 h, read-out: growth percent. Put shortly: as §2
The next test deals with K-562. Description: NCI-60 single-dose antiproliferative screen. Conditions: Homo sapiens, K562, 48 h, read-out: growth percent. The format is cell-based. Put shortly: as §2
The next test relates to SW-620. Description: NCI-60 single-dose antiproliferative screen. In kind it is cell-based. To be noted: Homo sapiens, SW-620, 48 h, read-out: growth percent. Put shortly:
as §1

A further test concerns CCRF-CEM. Description: NCI-60 single-dose antiproliferative screen. Conditions: Homo sapiens, 48 h, read-out: growth percent. The format is cell-based. Put shortly:
as §2

Another test relates to SR. As to the kind of experiment: NCI-60 single-dose antiproliferative screen. To be noted: Homo sapiens, 48 h, read-out: growth percent. In kind it is cell-based. Put shortly:
as §1

A further test deals with IGROV1. Description: NCI-60 single-dose antiproliferative screen. The format is cell-based. Conditions: Homo sapiens, IGROV-1, 48 h, read-out: growth percent. Put shortly: as §2
The next test deals with MCF-7. As to the kind of experiment: NCI-60 single-dose antiproliferative screen. In kind it is cell-based. Conditions: Homo sapiens, MCF7, 48 h, read-out: growth percent. The gist of the method:
as §2

The subject of the next test is SK-MEL-28. Description: NCI-60 single-dose antiproliferative screen. In kind it is cell-based. Conditions: Homo sapiens, SK-MEL-28, 48 h, read-out: growth percent. Put shortly: as §1
Another test relates to SK-MEL-2. Description: NCI-60 single-dose antiproliferative screen. To be noted: Homo sapiens, SK-MEL-2, 48 h, read-out: growth percent. In kind it is cell-based. Put shortly: as §1
Test [1] has as its system NCI-H460 cells. Description: Wound healing assay. In kind it is cell-based, human.
Test [2] has as its system NCI-H460 cells. As to the kind of experiment: Colony-forming ability. In kind it is cell-based, human.

Consider `COc1cc(CNC(=O)C[C@H](C)CCC=C(C)C)ccc1OCc1cn(-c2ccc(Cl)cc2)nn1` [18b, (R)-N-(4-((1-(4-Chlorophenyl)-1H-1,2,3-triazol-4-yl)methoxy)-3-methoxybenzyl)-3,7-dimethyloct-6-enamide], for which the activity at 10 µM was determined as 41.6% in the test with SNB-75; 98.9% with A498; 67.7% in the test on SF-539; 59.6% in the test with MDA-MB-231 ATCC; 64.9% in the test on NCI-H23; 44.8% in the test on ACHN. Further, the activity at 10 µM in the test with HCC-2998 was 75.9%; in the test on HL-60(TB), 87.8%; with UACC-62, 65.7%; with UACC-257, 85.5%; in the test on HT29, 79.6%; with KM12, 87.7%. Moreover, the activity at 10 µM in the test on A549/ATCC amounted to 57.1%; with BT-549, 87.4%; in the test on K-562, 53.5%; in the test on SW-620, 76.8%; in the test with CCRF-CEM it was 92.9%; with SR, 65.8%. The activity at 10 µM with IGROV1 was 80.2%; in the test on MCF-7 it was 51.6%; in the test with SK-MEL-28, 87%; in the test with SK-MEL-2, 83.6%.

On to `COc1cc(CNC(=O)CCCC/C=C/C(C)C)ccc1OCc1cn(-c2ccc(C#N)cc2)nn1` [14j, (E)-N-(4-((1-(4-Cyanophenyl)-1H-1,2,3-triazol-4-yl)methoxy)-3-methoxybenzyl)-8-methylnon-6-enamide], for which the activity at 10 µM in the test on SNB-75 stood at 94.2%; with SF-539, 94.5%; in the test on MDA-MB-231 ATCC, 90.8%; in the test on NCI-H23, 72.1%; in the test on HCC-2998 it was 94.5%; with UACC-62, 81.8%. Further, the activity at 10 µM in the test on UACC-257 was determined as 94.3%; with HT29 it was 95.6%; in the test on KM12, 91.5%; in the test with A549/ATCC, 84.8%; with BT-549, 91.2%; in the test on K-562, 75.4%. Further, the activity at 10 µM came out at 98% with SW-620; 86.2% in the test on CCRF-CEM; 76.3% with SR; 100% with IGROV1; 103% with MCF-7; 105% with SK-MEL-28. In addition, the activity at 10 µM in the test on SK-MEL-2 amounted to 98.4%. The “migration capacity (wound healing)” value with NCI-H460 cells [1] is reported as “moderate wound healing”. For the same molecule, the colony-forming ability result in the test with NCI-H460 cells [2] is recorded as “inhibited the colony-forming ability”.

As for `COc1cc(CNC(=O)CCCC/C=C/C(C)C)ccc1OCc1cn(-c2cccc(Cl)c2)nn1` [14b, (E)-N-(4-((1-(3-Chlorophenyl)-1H-1,2,3-triazol-4-yl)methoxy)-3-methoxybenzyl)-8-methylnon-6-enamide], the activity at 10 µM in the test with SNB-75 is 75.8%; with SF-539, 82%; in the test on MDA-MB-231 ATCC, 64.8%; in the test on NCI-H23, 87.2%; in the test with ACHN it was 73%; in the test on HCC-2998, 104%. Further, the activity at 10 µM in the test with UACC-62 was 75%; with UACC-257, 90.1%; in the test with HT29 it was 99.2%; with KM12, 98.6%; in the test with A549/ATCC it was 82.9%; with BT-549 it was 99.3%. Besides, the activity at 10 µM with K-562 came to 84.9%; with SW-620, 92.8%; with CCRF-CEM, 87.3%; in the test with SR, 85.6%; with IGROV1, 79.9%; in the test with MCF-7, 86.9%. In addition, the activity at 10 µM worked out at 106% in the test with SK-MEL-28 and 86.7% with SK-MEL-2.

Take `COc1cc(CNC(=O)CCCC/C=C/C(C)C)ccc1OCc1cn(-c2ccc(C)c(C)c2)nn1` [14p, (E)-N-(4-((1-(3,4-Dimethylphenyl)-1H-1,2,3-triazol-4-yl)methoxy)-3-methoxybenzyl)-8-methylnon-6-enamide]: the activity at 10 µM in the test on SNB-75 turned out to be 91%; in the test with SF-539, 105%; in the test with MDA-MB-231 ATCC, 89.3%; with NCI-H23, 74.9%; in the test on ACHN, 68.5%; in the test with HCC-2998, 101%. Also, the activity at 10 µM in the test on UACC-62 stood at 75.1%; in the test with UACC-257, 81.9%; with HT29 it was 97.8%; in the test with KM12, 97.5%; with A549/ATCC it was 82.2%; in the test with BT-549, 93.7%. In addition, the activity at 10 µM in the test with K-562 came out at 74.6%; in the test with SW-620, 95.2%; with CCRF-CEM, 75.5%; in the test with SR, 58.2%; in the test on IGROV1, 98.8%; in the test with MCF-7, 86.9%. The activity at 10 µM stood at 112% in the test on SK-MEL-28 and 90.3% in the test on SK-MEL-2.

For the molecule `COc1cc(CNC(=O)CCCC/C=C/C(C)C)ccc1OCc1cn(-c2ccc([N+](=O)[O-])cc2)nn1` [14e, (E)-N-(3-Methoxy-4-((1-(4-nitrophenyl)-1H-1,2,3-triazol-4-yl)methoxy)benzyl)-8methylnon-6-enamide], the activity at 10 µM in the test on SNB-75 worked out at 83.9%; in the test on SF-539, 104%; with MDA-MB-231 ATCC it was 75.3%; with NCI-H23 it was 83.2%; in the test on ACHN it was 82%; in the test with HCC-2998, 108%. In addition, the activity at 10 µM in the test with UACC-62 turned out to be 69.3%; in the test on UACC-257, 82.6%; in the test on HT29 it was 98.1%; in the test on KM12, 90%; with A549/ATCC, 84.1%; in the test with BT-549, 80.4%. Also, the activity at 10 µM worked out at 74.5% in the test with K-562; 99.8% with SW-620; 84.9% in the test on CCRF-CEM; 62.2% with SR; 90.4% with IGROV1; 83.5% with MCF-7. The activity at 10 µM worked out at 102% with SK-MEL-28 and 92% in the test on SK-MEL-2.
